Source: ChEMBL document CHEMBL2176985 (J Med Chem, 2012)
Activity calls are given as the source filed them. The calls are words filed in the database; no cut-off is given here.

Assays:
[1] = target: T1, Acetylcholine receptor; alpha1/beta1/delta/gamma (Homo sapiens, UniProt P02708+P07510+P11230+Q07001); assay: Antagonist activity at human alpha1beta1gammadelta nAChR expressed in human TE671/RD cells assessed as inhibition of 86Rb+ efflux preincubated for 10 mins by liquid scintillation counting; assay type: functional, cell-based
T1 sequence (P02708 whole entry): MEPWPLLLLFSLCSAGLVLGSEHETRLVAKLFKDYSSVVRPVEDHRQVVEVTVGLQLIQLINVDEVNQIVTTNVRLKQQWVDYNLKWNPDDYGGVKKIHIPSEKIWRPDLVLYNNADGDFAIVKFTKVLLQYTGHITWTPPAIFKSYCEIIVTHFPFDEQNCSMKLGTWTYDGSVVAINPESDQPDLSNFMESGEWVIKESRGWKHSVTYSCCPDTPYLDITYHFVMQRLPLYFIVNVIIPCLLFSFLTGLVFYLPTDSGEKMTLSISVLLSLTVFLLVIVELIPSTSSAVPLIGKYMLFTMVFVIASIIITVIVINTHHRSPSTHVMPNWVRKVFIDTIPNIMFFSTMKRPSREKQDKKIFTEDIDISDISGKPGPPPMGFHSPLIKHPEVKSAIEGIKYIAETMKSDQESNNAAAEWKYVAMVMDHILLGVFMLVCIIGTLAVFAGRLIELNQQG
T1 sequence (P07510 whole entry): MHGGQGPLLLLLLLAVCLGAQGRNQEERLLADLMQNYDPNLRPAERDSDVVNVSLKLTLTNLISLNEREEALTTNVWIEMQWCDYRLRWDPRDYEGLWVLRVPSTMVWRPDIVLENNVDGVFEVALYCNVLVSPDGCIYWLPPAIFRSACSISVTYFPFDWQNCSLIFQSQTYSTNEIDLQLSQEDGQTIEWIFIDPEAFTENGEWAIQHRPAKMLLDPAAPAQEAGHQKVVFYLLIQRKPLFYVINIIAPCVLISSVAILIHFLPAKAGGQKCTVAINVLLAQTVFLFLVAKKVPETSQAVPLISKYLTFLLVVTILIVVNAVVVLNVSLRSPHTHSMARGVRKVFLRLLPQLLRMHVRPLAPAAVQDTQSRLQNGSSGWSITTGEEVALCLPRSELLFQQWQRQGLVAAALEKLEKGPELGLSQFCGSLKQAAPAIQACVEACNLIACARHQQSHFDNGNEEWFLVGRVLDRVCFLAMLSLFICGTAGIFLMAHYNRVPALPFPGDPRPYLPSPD
T1 sequence (P11230 whole entry): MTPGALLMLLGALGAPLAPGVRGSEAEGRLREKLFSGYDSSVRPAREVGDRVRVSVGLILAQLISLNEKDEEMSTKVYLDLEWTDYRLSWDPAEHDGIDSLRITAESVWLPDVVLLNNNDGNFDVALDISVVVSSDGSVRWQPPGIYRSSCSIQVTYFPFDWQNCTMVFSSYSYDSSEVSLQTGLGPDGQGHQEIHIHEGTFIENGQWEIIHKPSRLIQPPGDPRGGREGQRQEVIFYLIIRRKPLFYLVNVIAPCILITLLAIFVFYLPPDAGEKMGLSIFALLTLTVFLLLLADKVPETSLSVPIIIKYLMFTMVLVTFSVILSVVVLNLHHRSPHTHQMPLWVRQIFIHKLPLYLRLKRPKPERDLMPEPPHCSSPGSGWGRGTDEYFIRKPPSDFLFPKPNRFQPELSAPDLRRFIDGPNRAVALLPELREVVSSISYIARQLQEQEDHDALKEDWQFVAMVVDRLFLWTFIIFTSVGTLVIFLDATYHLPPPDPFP
T1 sequence (Q07001 whole entry): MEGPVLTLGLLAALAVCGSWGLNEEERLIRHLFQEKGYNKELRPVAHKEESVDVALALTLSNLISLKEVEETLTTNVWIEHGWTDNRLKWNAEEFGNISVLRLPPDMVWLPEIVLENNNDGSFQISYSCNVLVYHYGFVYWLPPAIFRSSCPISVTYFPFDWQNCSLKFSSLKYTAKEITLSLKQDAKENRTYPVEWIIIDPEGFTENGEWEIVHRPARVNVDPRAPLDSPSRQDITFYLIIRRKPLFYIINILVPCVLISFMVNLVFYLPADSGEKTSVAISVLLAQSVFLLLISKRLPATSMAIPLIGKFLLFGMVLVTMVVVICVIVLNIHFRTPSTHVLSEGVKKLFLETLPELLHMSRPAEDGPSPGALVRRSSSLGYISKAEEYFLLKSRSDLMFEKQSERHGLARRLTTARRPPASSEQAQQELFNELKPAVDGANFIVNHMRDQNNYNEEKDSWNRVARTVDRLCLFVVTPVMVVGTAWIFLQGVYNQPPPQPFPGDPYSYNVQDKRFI
Outline: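 Cells loaded with ⁸⁶Rb⁺ were pre-exposed to test drug for 10 min. […] Efflux was normalized to intracellular ⁸⁶Rb⁺ available at that step. Nonspecific efflux came from 100 µM mecamylamine or buffer. Inactivation IC50 was obtained by curve fit.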

[2] = target: T1, Acetylcholine receptor; alpha1/beta1/delta/gamma; assay: Agonist activity at human alpha1beta1gammadelta nAChR expressed in human TE671/RD cells assessed as stimulation of 86Rb+ efflux preincubated for 10 mins by liquid scintillation counting; assay type: functional, cell-based
[3] = Agonist activity at ganglionic nAChR; assay type: functional
[4] = target: T1, Acetylcholine receptor; alpha1/beta1/delta/gamma; assay: Binding affinity to muscle type alpha1beta1gammadelta-nAChR; assay type: protein-complex assay, Muscle tissue
Mus musculus [5] = assay: Antidepressant activity in BALB/cJ mouse assessed as reduction of immobility time at 5 to 30 mg/kg, ip administered 30 mins before test measured over 6 mins trial by post hoc Fisher's LSD test; assay type: functional, organism-based
Mus musculus [6] = assay: Antidepressant activity in BALB/cJ mouse assessed as reduction of immobility time at 5 to 30 mg/kg, ip administered 30 mins before test measured over 6 mins trial by forced swim test; assay type: functional, organism-based
[7] = target: T2, Neuronal acetylcholine receptor; alpha3/beta4 (Homo sapiens, UniProt P30926+P32297); assay: Antagonist activity at human alpha3beta4 nAChR expressed in human SH-SY5Y cells assessed as inhibition of 86Rb+ efflux preincubated for 10 mins by liquid scintillation counting; assay type: functional, cell-based
T2 sequence (P30926 whole entry): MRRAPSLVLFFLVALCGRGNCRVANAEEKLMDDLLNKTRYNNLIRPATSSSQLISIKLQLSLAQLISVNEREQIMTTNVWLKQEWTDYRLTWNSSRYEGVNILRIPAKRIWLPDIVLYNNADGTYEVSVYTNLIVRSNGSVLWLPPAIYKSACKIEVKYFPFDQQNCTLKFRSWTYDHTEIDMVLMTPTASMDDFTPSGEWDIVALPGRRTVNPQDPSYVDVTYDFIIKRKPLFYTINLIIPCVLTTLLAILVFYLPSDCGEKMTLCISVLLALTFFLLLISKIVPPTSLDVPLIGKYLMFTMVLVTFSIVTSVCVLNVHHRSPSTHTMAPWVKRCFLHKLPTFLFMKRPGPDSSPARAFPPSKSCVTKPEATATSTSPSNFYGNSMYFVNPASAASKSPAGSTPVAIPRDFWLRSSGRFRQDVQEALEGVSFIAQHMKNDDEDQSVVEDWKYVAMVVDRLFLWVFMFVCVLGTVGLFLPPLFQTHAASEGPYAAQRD
T2 sequence (P32297 whole entry): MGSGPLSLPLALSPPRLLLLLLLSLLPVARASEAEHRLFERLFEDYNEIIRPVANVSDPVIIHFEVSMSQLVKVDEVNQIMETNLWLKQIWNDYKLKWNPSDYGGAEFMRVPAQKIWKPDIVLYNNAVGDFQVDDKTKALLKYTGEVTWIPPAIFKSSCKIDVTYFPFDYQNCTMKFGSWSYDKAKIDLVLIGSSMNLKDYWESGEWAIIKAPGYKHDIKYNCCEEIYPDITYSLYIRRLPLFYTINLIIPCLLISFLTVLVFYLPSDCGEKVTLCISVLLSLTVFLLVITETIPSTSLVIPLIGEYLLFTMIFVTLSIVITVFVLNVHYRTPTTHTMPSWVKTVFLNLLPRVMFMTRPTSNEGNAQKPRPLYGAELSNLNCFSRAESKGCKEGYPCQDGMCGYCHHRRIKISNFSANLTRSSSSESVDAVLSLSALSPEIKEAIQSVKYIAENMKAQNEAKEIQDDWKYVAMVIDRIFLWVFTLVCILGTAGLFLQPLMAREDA
Outline: (§1)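 Cells loaded with ⁸⁶Rb⁺ were pre-exposed to test drug for 10 min. Efflux was normalized to intracellular ⁸⁶Rb⁺ available at that step. Nonspecific efflux came from 100 µM mecamylamine or buffer. Inactivation IC50 was obtained by curve fit.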

[8] = target: T2, Neuronal acetylcholine receptor; alpha3/beta4; assay: Agonist activity at human alpha3beta4 nAChR expressed in human SH-SY5Y cells assessed as stimulation of 86Rb+ efflux preincubated for 10 mins by liquid scintillation counting; assay type: functional, cell-based
[9] = target: T3, Neuronal acetylcholine receptor; alpha4/beta2 (Homo sapiens, UniProt P17787+P43681); assay: Antagonist activity at human alpha4beta2 nAChR expressed in human SH-EP1 cells assessed as inhibition of 86Rb+ efflux preincubated for 10 mins by liquid scintillation counting; assay type: functional, cell-based; outline: as §1
[10] = target: T3, Neuronal acetylcholine receptor; alpha4/beta2; assay: Agonist activity at human alpha4beta2 nAChR expressed in human SH-EP1 cells assessed as stimulation of 86Rb+ efflux preincubated for 10 mins by liquid scintillation counting; assay type: functional, cell-based
[11] = target: Neuronal acetylcholine receptor; alpha4/beta4 (Rattus norvegicus) (UniProt P09483+P12392); assay: Displacement of [3H]Epibatidine from rat alpha4beta4 nAChR at 10 uM; assay type: protein-complex assay
[12] = target: T4, Neuronal acetylcholine receptor; alpha4/beta2 (Rattus norvegicus, UniProt P09483+P12390); assay: Displacement of [3H]Epibatidine from alpha4beta2 nAChR in rat brain; assay type: tissue-based
T4 sequence (P09483 whole entry): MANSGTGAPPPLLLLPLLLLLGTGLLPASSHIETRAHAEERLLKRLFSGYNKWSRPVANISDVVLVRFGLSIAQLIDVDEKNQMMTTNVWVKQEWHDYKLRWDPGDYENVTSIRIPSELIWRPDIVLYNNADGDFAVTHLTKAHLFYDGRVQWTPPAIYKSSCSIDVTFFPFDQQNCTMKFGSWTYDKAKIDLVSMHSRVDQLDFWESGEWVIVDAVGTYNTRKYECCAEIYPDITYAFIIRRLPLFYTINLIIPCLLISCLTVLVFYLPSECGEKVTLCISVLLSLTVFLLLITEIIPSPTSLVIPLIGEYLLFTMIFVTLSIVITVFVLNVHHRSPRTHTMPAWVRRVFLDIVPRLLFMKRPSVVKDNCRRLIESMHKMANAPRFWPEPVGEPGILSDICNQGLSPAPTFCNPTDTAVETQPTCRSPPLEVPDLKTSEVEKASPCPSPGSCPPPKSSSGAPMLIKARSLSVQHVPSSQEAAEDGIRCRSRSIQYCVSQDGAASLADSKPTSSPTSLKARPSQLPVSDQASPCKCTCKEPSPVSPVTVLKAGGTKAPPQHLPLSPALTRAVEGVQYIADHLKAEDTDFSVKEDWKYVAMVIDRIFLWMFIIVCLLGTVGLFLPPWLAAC
T4 sequence (P12390 whole entry): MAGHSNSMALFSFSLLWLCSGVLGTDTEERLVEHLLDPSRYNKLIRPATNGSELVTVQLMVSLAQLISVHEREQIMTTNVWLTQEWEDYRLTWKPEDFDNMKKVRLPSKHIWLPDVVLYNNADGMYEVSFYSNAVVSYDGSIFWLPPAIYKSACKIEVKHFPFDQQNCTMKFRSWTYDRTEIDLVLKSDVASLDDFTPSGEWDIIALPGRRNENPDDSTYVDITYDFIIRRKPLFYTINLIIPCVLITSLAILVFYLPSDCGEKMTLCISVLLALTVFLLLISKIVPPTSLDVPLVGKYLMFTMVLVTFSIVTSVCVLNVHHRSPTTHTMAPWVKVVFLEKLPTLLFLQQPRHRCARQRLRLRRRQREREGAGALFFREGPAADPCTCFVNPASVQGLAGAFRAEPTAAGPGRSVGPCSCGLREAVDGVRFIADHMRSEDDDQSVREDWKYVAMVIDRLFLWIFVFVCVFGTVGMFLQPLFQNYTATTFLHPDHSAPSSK

[13] = target: T4, Neuronal acetylcholine receptor; alpha4/beta2; assay: Displacement of [3H]Epibatidine from rat alpha4beta2 nAChR; assay type: protein-complex assay
[14] = target: Neuronal acetylcholine receptor; alpha3/beta4 (Rattus norvegicus) (UniProt P04757+P12392); assay: Displacement of [3H]Epibatidine from rat alpha3beta4 nAChR at 10 uM; assay type: protein-complex assay
[15] = target: Neuronal acetylcholine receptor; alpha3/beta2 (Rattus norvegicus, UniProt P04757+P12390); assay: Displacement of [3H]Epibatidine from rat alpha3beta2 nAChR; assay type: protein-complex assay
Neuronal acetylcholine receptor; alpha3/beta2, sequence (P04757 whole entry): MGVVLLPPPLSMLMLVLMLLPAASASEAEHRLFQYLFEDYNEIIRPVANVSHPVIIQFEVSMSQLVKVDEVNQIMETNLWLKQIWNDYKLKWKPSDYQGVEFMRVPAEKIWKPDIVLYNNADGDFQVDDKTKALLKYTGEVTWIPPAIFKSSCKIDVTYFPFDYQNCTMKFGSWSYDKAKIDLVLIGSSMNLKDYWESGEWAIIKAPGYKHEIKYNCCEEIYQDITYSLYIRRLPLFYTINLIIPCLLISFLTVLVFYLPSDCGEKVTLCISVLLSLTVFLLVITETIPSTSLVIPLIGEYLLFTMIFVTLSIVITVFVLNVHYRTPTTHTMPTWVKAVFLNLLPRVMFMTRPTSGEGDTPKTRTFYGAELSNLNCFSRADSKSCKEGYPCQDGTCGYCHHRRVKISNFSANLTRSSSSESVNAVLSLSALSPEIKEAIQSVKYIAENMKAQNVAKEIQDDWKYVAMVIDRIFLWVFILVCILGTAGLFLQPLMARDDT
Neuronal acetylcholine receptor; alpha3/beta2, sequence (P12390 whole entry): as the sequence (P12390 whole entry) above

[16] = tested on: Neuronal acetylcholine receptor alpha2/beta4 (Rattus norvegicus); assay: Displacement of [3H]Epibatidine from rat alpha2beta4 nAChR at 10 uM
Mus musculus [17] = assay: Antidepressant activity in BALB/cJ mouse assessed as reduction of immobility time at 20 mg/kg, ip administered 30 mins before test measured over 6 mins trial by forced swim test; assay type: functional, organism-based; set-up: dose 20 mg/kg
[18] = target: T3, Neuronal acetylcholine receptor; alpha4/beta2; assay: Antagonist activity at human alpha4beta2 nAChR expressed in human SH-EP1 cells assessed as inhibition of 86Rb+ efflux preincubated for 10 mins by liquid scintillation counting relative to control; assay type: functional, cell-based; outline: as §1
[19] = target: T3, Neuronal acetylcholine receptor; alpha4/beta2; assay: Agonist activity at human low-sensitivity alpha4beta2 nAChR expressed in human SH-EP1 cells assessed as stimulation of 86Rb+ efflux preincubated for 10 mins by liquid scintillation counting relative to control; assay type: functional, cell-based
[20] = target: T3, Neuronal acetylcholine receptor; alpha4/beta2; assay: Agonist activity at human high-sensitivity alpha4beta2 nAChR expressed in human SH-EP1 cells assessed as stimulation of 86Rb+ efflux preincubated for 10 mins by liquid scintillation counting relative to control; assay type: functional, cell-based
[21] = target: Neuronal acetylcholine receptor; alpha4/beta4 (Homo sapiens, UniProt P30926+P43681); assay: Binding affinity to alpha4beta4 nAChR; assay type: protein-complex assay
Mus musculus [22] = assay: Antidepressant activity in BALB/cJ mouse assessed as reduction of immobility time at 1 to 3 mg/kg, ip administered 30 mins before test measured over 6 mins trial by forced swim test; assay type: functional, organism-based

Structure (SMILES) | IC50 [1] [µM] | EC50 [2] [µM] | other results
OCCc1cc(-c2cncc(OC[C@@H]3CCCN3)c2)on1 | > 1 | > 1 | 
CCNC(=O)OCCc1cc(-c2cncc(OC[C@@H]3CCN3)c2)on1 | > 1 | > 1 | 
OCCc1cc(-c2cncc(OC[C@H]3NC[C@@H]4C[C@@H]43)c2)on1 | > 1 | > 1 | 
c1cncc(OC[C@@H]2CCN2)c1 |  |  | EC50 [3]: 0.8 µM; Ki [4]: 0.314 µM
CN1CCC[C@H]1c1cccnc1 [NICOTINE] |  | > 1 | 
FCCCc1cc(-c2cncc(OC[C@@H]3CCN3)c2)on1 | > 1 | > 1 | Activity (Mus musculus [5]): Active; Activity (Mus musculus [6]): Active
c1ncc(-c2cc(CCN3CCOCC3)no2)cc1OC[C@@H]1CCN1 | > 1 | > 1 | IC50 [7]: > 1 µM; EC50 [8]: > 1 µM; IC50 [9]: > 0.1 µM; EC50 ([10]; read-out: pEC50 (converted)): > 0.1 µM; EC50 ([10]; sh-ep1, read-out: EC50): > 0.1 µM; inhibition [11]: < 50%; Ki [12]: 0.0263 µM; Ki [13]: 0.011 µM; inhibition [14]: < 50%; Ki [15]: 0.117 µM; inhibition [16]: < 50%
CN[C@H]1CC[C@@H](c2ccc(Cl)c(Cl)c2)c2ccccc21 |  |  | Activity (Mus musculus [17]): Active
CN1CCC[C@H]1COc1cncc(-c2cc(CCO)no2)c1 | > 1 | > 1 | 
O=C(Nc1ccccc1)OCCc1cc(-c2cncc(OC[C@@H]3CCN3)c2)on1 | > 1 | > 1 | 
c1cnc2cc3c(cc2n1)[C@@H]1CNC[C@H]3C1 [VARENICLINE] |  | > 1 | Imax [18]: 83%; Efficacy [19]: 34%; Efficacy [20]: 106%; Ki [21]: 0.11 µM
c1ncc(-c2cc(CCN3CCOCC3)no2)cc1OC[C@@H]1CCCN1 | > 1 | > 1 | IC50 [7]: > 1 µM; EC50 [8]: > 1 µM; IC50 [9]: > 0.1 µM; EC50 ([10]; read-out: pEC50 (converted)): > 0.1 µM; EC50 ([10]; sh-ep1, read-out: EC50): > 0.1 µM; inhibition [11]: < 50%; Ki [12]: 0.132 µM; Ki [13]: 0.032 µM; inhibition [14]: < 50%; Ki [15]: 0.575 µM; inhibition [16]: < 50%
CCc1cc(-c2cncc(OC[C@H]3NC[C@@H]4C[C@@H]43)c2)on1 | > 1 | > 1 | 
CCNC(=O)OCCc1cc(-c2cncc(OC[C@@H]3CCCN3)c2)on1 | > 1 | > 1 | 
COCCc1cc(-c2cncc(OC[C@@H]3CCN3)c2)on1 | > 1 | > 1 | 
O=C(Nc1ccccc1)OCCc1cc(-c2cncc(OC[C@@H]3CCCN3)c2)on1 | > 1 | > 1 | 
CCc1cc(-c2cncc(OC[C@@H]3CCN3)c2)on1 | > 1 | > 1 | Activity (Mus musculus [5]): Active; Activity (Mus musculus [22]): Active; Activity (Mus musculus [6]): Active
FC(F)CCc1cc(-c2cncc(OC[C@@H]3CCN3)c2)on1 | > 1 | > 1 | Activity (Mus musculus [5]): Active; Activity (Mus musculus [6]): Active
OCCCc1cc(-c2cncc(OC[C@@H]3CCCN3)c2)on1 | > 1 | > 1 | 
FC(F)(F)CCc1cc(-c2cncc(OC[C@@H]3CCN3)c2)on1 | > 1 | > 1 | 
OCCc1cc(-c2cncc(OC[C@@H]3CCN3)c2)on1 | > 1 | > 1 | 
